In general, viability refers to a read-out of living cells in per cent, often relative to untreated cells. As a reminder, the inhibition is the relative decrease from the control value, in per cent.

Consider 16 compounds from PubChem BioAssay.

Activity calls are given as the source filed them.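 How the source made its calls, unless noted: active means Her2 level under about 52% in both replicate screens, with viability over 70% of control (limit read from the data); inconclusive means Her2 under the limit in one screen only, or viability under 70%; inactive means Her2 level above the set limit.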

Assay [1] can be described thus: reducers of endogenous Her2 protein level, primary screen, SKBR3 breast tumor cells, AlphaScreen, ATP viability (AID 461).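 On Her2 level: lower value means less Her2 protein in the cells.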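 On viability: percent of carrier control wells set as 100% viability.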 To be noted: 18-24 h, measured here: SKBR3 viability, ATP luminescence, at 10 µM. In general terms: Bead proximity is the source of the signal in Alpha formats.
Assay [2] concerns the target Receptor tyrosine-protein kinase erbB-2 (Homo sapiens) (UniProt P04626). The description is as above. To be noted: 18-24 h, at 10 µM, stronger effect = lower value.
The nature of assay [3]: SK-BR-3 cell growth inhibitors, pilot screen, 24 h, human (AID 572;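 active means viability at or below 10% of carrier control in both of two separate runs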;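 further: compound exposure lasted between 18 and 24 h rather than exactly 24 h; 100% = carrier-treated control wells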). To be noted: SK-BR-3 viability, CellTiter-Glo luminescence, at 10 µM, stronger effect = lower value. Background: In ATP-based viability assays light output follows the ATP content of the culture.
The nature of assay [4]: HUVEC growth inhibition – cell-based, human, primary screen (AID 575;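 active means viability at or below 30% in both replicate assays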;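 further: 100% = median of untreated cell wells with 0.1% DMSO on each plate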). Particulars: HUVEC proliferation, CellTiter-Glo luminescence, 72 h; at 10 µM; stronger effect = lower value. A digest of the protocol: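 System: primary human umbilical vein endothelial cells; Quantity: 1250 endothelial cells in each well; Buffer or medium: supplemented EBM, 2% fetal bovine serum; Doses: one dose, 10 µM final, 0.1% DMSO; Incubation: 72 h compound incubation; Technique: ATP-based CellTiter-Glo luminescent read; Evaluation: percent of median DMSO-control luminescence; Controls: vehicle and MePR control wells.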

Assay [5] is described as follows: growth inhibitors of H69AR lung tumor, primary screen, human, duplicate replicates (AID 580;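 active means viability at or under a set limit in both replicates, limit being median viability minus 3 SD, cut at about 48% in these data, passing the limit was not always enough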;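 further: 100% = mean luminescence of untreated wells and 0% = no signal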). Particulars: H69AR lung tumor cells viability, ATP luminescence, 72 h; at 10 µM; stronger effect = lower value.
A short description of assay [6]: reversal of MRP1-mediated doxorubicin resistance, pilot screen, H69AR cells, doxorubicin co-treatment (AID 601;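 active means viability loss from added drug above about 55%, and viability with drug at most 40%, in both replicates, limit read from the data, passing the limit was not always enough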). To be noted: CellTiter-Glo, 72 h, at 10 µM; for differential viability (reversal): stronger effect = higher value.
Assay [7] in a line: 384-well plate pilot, post-Golgi transport modulator project, inhibition of yeast transport mutant growth (AID 636; in the data active means inhibition above about 31%). To be noted: absorbance 615 nm, about 18 h, stronger effect = higher value.
A short description of assay [8]: growth suppression of yeast trafficking mutant, preliminary HTS, modulators of trafficking downstream of Golgi apparatus project, 1536-format plate, OD 615 nm (AID 637; in the data active means inhibition above about 30%). Particulars: yeast transport mutant growth, absorbance 615 nm, 18 h; stronger effect = higher value.
Where [9] appears, read: H69AR cells + 2 uM doxorubicin, measured here: viability with 2 uM doxorubicin, stronger effect = lower value.
The mark [10] stands for this setting: H69AR cells, compound alone cytotoxicity.

Sequence of Receptor tyrosine-protein kinase erbB-2 (Homo sapiens) (P04626 whole entry, looked up): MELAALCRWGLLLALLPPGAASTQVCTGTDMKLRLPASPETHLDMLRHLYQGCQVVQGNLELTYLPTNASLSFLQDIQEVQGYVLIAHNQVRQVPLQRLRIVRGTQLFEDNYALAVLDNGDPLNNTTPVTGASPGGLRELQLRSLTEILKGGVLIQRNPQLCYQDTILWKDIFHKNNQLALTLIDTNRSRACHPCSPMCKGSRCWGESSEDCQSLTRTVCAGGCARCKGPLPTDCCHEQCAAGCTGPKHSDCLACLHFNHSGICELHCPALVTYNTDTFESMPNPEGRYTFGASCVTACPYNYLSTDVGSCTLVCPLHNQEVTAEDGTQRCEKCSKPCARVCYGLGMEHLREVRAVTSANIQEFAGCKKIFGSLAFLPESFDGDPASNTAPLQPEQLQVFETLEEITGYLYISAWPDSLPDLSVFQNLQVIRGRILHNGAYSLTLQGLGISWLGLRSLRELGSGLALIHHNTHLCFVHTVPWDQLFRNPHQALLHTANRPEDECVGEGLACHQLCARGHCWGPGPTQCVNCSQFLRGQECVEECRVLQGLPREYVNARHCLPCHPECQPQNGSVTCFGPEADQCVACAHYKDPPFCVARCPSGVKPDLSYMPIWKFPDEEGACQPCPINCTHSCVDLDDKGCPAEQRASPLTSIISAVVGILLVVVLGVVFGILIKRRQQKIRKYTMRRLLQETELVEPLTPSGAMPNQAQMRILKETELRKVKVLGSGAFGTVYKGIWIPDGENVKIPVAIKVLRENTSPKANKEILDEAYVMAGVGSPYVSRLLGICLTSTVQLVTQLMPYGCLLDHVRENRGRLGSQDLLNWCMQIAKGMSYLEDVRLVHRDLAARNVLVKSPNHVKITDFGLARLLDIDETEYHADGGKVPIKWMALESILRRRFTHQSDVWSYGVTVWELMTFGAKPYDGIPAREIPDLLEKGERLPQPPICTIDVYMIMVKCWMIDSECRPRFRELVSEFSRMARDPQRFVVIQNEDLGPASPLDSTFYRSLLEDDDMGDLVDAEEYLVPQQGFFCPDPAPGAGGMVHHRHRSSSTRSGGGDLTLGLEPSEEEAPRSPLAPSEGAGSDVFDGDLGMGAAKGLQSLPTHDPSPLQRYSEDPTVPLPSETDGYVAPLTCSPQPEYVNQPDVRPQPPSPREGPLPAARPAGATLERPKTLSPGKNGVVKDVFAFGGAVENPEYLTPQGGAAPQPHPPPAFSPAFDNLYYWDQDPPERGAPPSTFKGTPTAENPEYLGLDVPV

Take `CC(=O)Oc1ccc(CCC(C)OC(C)=O)cc1` (stereo not given): the viability in assay [1] is 101%; in assay [3], 101% (inactive); in assay [4], 93.2% (inactive); in assay [5], 99.7% (inactive); in assay [6] (setting [9]) it was 96.9%; in assay [6] (setting [10]), 99.7%. Further, the Her2 level in assay [2] is 92% (inactive). For the same compound, the differential viability (reversal) in assay [6] (H69AR cells + 2 uM doxorubicin) was 2.78% (inactive). For the same compound, the inhibition in assay [7] is -6.13% (inactive); in assay [8], -1.13% (inactive).
Regarding `COCCCn1c2nc3ccccc3nc2c2c(=O)n(-c3ccccc3OC)cnc21`, the viability in assay [1] was 97.5%; in assay [3], 97.5% (inactive); in assay [4], 97.8% (inactive); in assay [5] it was 73.7% (inactive); in assay [6] (setting [9]), 67.5%; in assay [6] (setting [10]), 73.7%. The Her2 level in assay [2] is 100% (inactive). Further, the differential viability (reversal) in assay [6] (H69AR cells + 2 uM doxorubicin) is 6.27% (inactive). Also, the inhibition was -0.8% (inactive) in assay [7] and 4.75% (inactive) in assay [8].
Take `O=S(=O)(NCCCCCNS(=O)(=O)c1ccccc1)c1ccccc1`: the viability was 92.5% in assay [1]; 92.5% (inactive) in assay [3]; 112% (inactive) in assay [4]; 93.2% (inactive) in assay [5]; 107% in assay [6] (setting [9]); 93.2% in assay [6] (setting [10]). Besides, the Her2 level in assay [2] was 90.5% (inactive). In assay [6] (H69AR cells + 2 uM doxorubicin), the differential viability (reversal) is -13.4% (inactive). Also, the inhibition in assay [7] was -4% (inactive); in assay [8], -3.39% (inactive).
`COCc1nnc(NC(=O)CCCOc2ccccc2)s1`: the viability in assay [1] was 107%; in assay [3], 107% (inactive); in assay [4] it was 85.6% (inactive); in assay [5] it was 98.5% (inactive); in assay [6] (setting [9]), 88.1%; in assay [6] (setting [10]), 98.5%. Besides, in assay [2], the Her2 level was 92% (inactive). Further, the differential viability (reversal) in assay [6] (H69AR cells + 2 uM doxorubicin) was 10.4% (inactive). For the same compound, the inhibition in assay [7] is -6.53% (inactive); in assay [8] it was -3.97% (inactive).
As for `COc1cccc(-c2cc(C(F)(F)F)n3ncc(C(=O)O)c3n2)c1`, the viability in assay [1] was 93%; in assay [3], 93% (inactive); in assay [4] it was 117% (inactive); in assay [5] it was 108% (inactive); in assay [6] (setting [9]), 98.8%; in assay [6] (setting [10]), 108%. For the same compound, the Her2 level in assay [2] was 87.5% (inactive). In addition, the differential viability (reversal) in assay [6] (H69AR cells + 2 uM doxorubicin) is 9.06% (inactive). Besides, the inhibition in assay [7] was -3.2% (inactive); in assay [8], -2.95% (inactive).
`CCC(C)Nc1nc2c(c(=O)n(C)c(=O)n2C)n1Cc1ccc(F)cc1` (stereo not given): the viability in assay [1] was 90.5%; in assay [3] it was 90.5% (inactive); in assay [4], 88.6% (inactive); in assay [5], 83.3% (inactive); in assay [6] (setting [9]), 97.6%; in assay [6] (setting [10]), 83.3%. Moreover, in assay [2], the Her2 level was 86.5% (inactive). Moreover, the differential viability (reversal) in assay [6] (H69AR cells + 2 uM doxorubicin) is -14.3% (inactive). In addition, the inhibition is -5.27% (inactive) in assay [7] and 5.08% (inactive) in assay [8].
Take `CCOC(=O)CNc1ccc2c(c1)OCO2`: the viability is 88% in assay [1]; 88% (inactive) in assay [3]; 76.6% (inactive) in assay [4]; 98.7% (inactive) in assay [5]; 85.6% in assay [6] (setting [9]); 98.7% in assay [6] (setting [10]). For the same compound, in assay [2], the Her2 level was 90% (inactive). In assay [6] (H69AR cells + 2 uM doxorubicin), the differential viability (reversal) was 13.2% (inactive). The inhibition in assay [7] was -5% (inactive); in assay [8] it was -2.3% (inactive).
Take `Cc1ccc(-c2cc(C(=O)O)n[nH]2)o1`: the viability in assay [1] is 95.5%; in assay [3] it was 95.5% (inactive); in assay [4], 98.7% (inactive); in assay [5], 99.3% (inactive); in assay [6] (setting [9]), 101%; in assay [6] (setting [10]), 99.3%. Further, in assay [2], the Her2 level is 128% (inactive). For the same compound, the differential viability (reversal) in assay [6] (H69AR cells + 2 uM doxorubicin) is -1.46% (inactive). Further, the inhibition in assay [7] is -3.01% (inactive); in assay [8] it was -0.16% (inactive).
With `CC12CN3CC(C)(CN(C1)C3c1ccc(Br)cc1)C2` (stereo not given), the viability in assay [1] is 99%; in assay [3], 99% (inactive); in assay [4] it was 99.2% (inactive); in assay [5] it was 102% (inactive); in assay [6] (setting [9]), 89.4%; in assay [6] (setting [10]), 102%. The Her2 level in assay [2] is 97% (inactive). Moreover, the differential viability (reversal) in assay [6] (H69AR cells + 2 uM doxorubicin) is 12.9% (inactive). In addition, the values for the inhibition in assay [7] and in assay [8] were -2.63% (inactive) and 2.46% (inactive), respectively.
On to `CC(C)c1nnc(SCC(=O)NCc2ccco2)n1C`, for which the viability in assay [1] is 105%; in assay [3], 105% (inactive); in assay [4], 94.7% (inactive); in assay [5], 79.6% (inactive); in assay [6] (setting [9]) it was 85.2%; in assay [6] (setting [10]), 79.6%. In addition, the Her2 level in assay [2] is 91% (inactive). In addition, the differential viability (reversal) in assay [6] (H69AR cells + 2 uM doxorubicin) is -5.55% (inactive). The inhibition in assay [7] is -0.14% (inactive); in assay [8] it was 4.76% (inactive).
As to `Cc1nc2c(o1)CCc1ccccc1C2O` (stereo not given), the viability is 96% in assay [1]; 96% (inactive) in assay [3]; 93.9% (inactive) in assay [4]; 94.4% (inactive) in assay [5]; 99.7% in assay [6] (setting [9]); 94.4% in assay [6] (setting [10]). Also, in assay [2], the Her2 level is 91% (inactive). Moreover, in assay [6] (H69AR cells + 2 uM doxorubicin), the differential viability (reversal) was -5.3% (inactive). Further, the inhibition was -4% (inactive) in assay [7] and -2.95% (inactive) in assay [8].
`CCN(CC)C(=O)CSc1nc2ccccc2c(=O)n1CCC(=O)NCc1ccc(F)cc1`: the viability was 93% in assay [1]; 93% (inactive) in assay [3]; 98.3% (inactive) in assay [4]; 92.7% (inactive) in assay [5]; 89.6% in assay [6] (setting [9]); 92.7% in assay [6] (setting [10]). In addition, the Her2 level in assay [2] is 105% (inactive). The differential viability (reversal) in assay [6] (H69AR cells + 2 uM doxorubicin) is 3.08% (inactive). Moreover, the values for the inhibition in assay [7] and in assay [8] were 4.34% (inactive) and 20.2% (inactive), respectively.
For `Cc1ccc2cc(C(c3nnnn3CC3CCCO3)N3CCCC4(CCCCC4)C3)c(=O)[nH]c2c1` (stereo not given), the viability in assay [1] is 107%; in assay [3] it was 107% (inactive); in assay [4], 97.9% (inactive); in assay [5] it was 85.1% (inactive); in assay [6] (setting [9]), 93.6%; in assay [6] (setting [10]) it was 85.1%. Besides, the Her2 level in assay [2] was 92.5% (inactive). The differential viability (reversal) in assay [6] (H69AR cells + 2 uM doxorubicin) was -8.48% (inactive). The inhibition was -7.27% (inactive) in assay [7] and 0% (inactive) in assay [8].
For `COc1cc(-c2nc(S(=O)(=O)c3ccccc3)c(N3CCOCC3)o2)cc(OC)c1OC`, the viability in assay [1] is 82.5%; in assay [3], 82.5% (inactive); in assay [4], 97.7% (inactive); in assay [5], 87.1% (inactive); in assay [6] (setting [9]), 72.2%; in assay [6] (setting [10]), 87.1%. Besides, the Her2 level in assay [2] was 86.5% (inactive). The differential viability (reversal) in assay [6] (H69AR cells + 2 uM doxorubicin) is 14.8% (inactive). For the same compound, the inhibition was -3.16% (inactive) in assay [7] and 12% (inactive) in assay [8].
For `CCCn1c(C)nc2c(c1=O)c1nc3ccccc3nc1n2CCc1ccccc1`, the viability in assay [1] is 98%; in assay [3], 98% (inactive); in assay [4], 102% (inactive); in assay [5], 88.5% (inactive); in assay [6] (setting [9]) it was 91.9%; in assay [6] (setting [10]), 88.5%. In assay [2], the Her2 level is 103% (inactive). Besides, in assay [6] (H69AR cells + 2 uM doxorubicin), the differential viability (reversal) was -3.46% (inactive). For the same compound, the inhibition in assay [7] was -4.42% (inactive); in assay [8], 0.5% (inactive).
As for `COc1ccc(Br)cc1C(=O)Nc1nnn(C)n1`, the viability in assay [1] was 81.5%; in assay [3] it was 81.5% (inactive); in assay [4] it was 106% (inactive); in assay [5] it was 104% (inactive); in assay [6] (setting [9]), 93.2%; in assay [6] (setting [10]) it was 104%. For the same compound, the Her2 level in assay [2] is 106% (inactive). Besides, the differential viability (reversal) in assay [6] (H69AR cells + 2 uM doxorubicin) was 10.9% (inactive). Moreover, the inhibition in assay [7] was 3.95% (inactive); in assay [8], 30.5% (active).
